Series [1] deals with mushroom tyrosinase. The experiment in a line: Mushroom tyrosinase inhibition, monophenolase assay. The format is biochemical, Agaricus bisporus (mushroom). As to conditions: L-tyrosine substrate; for pIC50 ±SEM Monophenolase: mushroom tyrosinase, pH 6.5. The method, boiled down: (§1)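 Test compound came from 10 mM DMSO stocks. […] Enzyme, diluted to 500 U/mL before plating, was preincubated 15 min with test compound, then substrate was added. A490 was read every 3 min up to 30 min.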

In series [2] the test system is mushroom tyrosinase. The experiment in a line: Mushroom tyrosinase inhibition, diphenolase assay. The format is biochemical, Agaricus bisporus (mushroom). As to conditions: L-DOPA substrate; for % inhibition 500 μM ±SD Diphenolase: at 500 μM; for % inhibition ±SD Diphenolase: at 200 μM (asterisk). The method, boiled down:
as §1

Series [3] is described as follows: Radical scavenging activity, DPPH assay. To be noted: at 500 μM, 30 min, 37 °C. The method, boiled down:
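DPPH (250 μM in methanol) was mixed with an equal volume of test compound prepared at 1 mM in methanol. Reference antioxidants were run alongside, with DMSO as negative control. A515 was read after 30 min at 37 °C, in triplicate. Scavenging = 100 × (control Abs − sample Abs)/control Abs.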
In general terms: DPPH is a stable violet radical that fades when it is reduced.

A short description of series [4]: Cytotoxicity against mammalian cells. The format is cell-based. To be noted: mouse, NCTC clone L929 murine fibroblast cells. The method, boiled down: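 Murine NCTC fibroblasts (ATCC clone 929) were grown in RPMI-1640 with 10% FBS, counted by hemocytometer and seeded at 6 × 10^4/well. They were exposed to test compound at 200–1.5 μM for 48 h at 37 °C in humidified 5% CO2. Viability was read by MTT, and CC50 was derived by nonlinear regression.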

23 compounds from paper PMC10666245 (ACS Omega, 2023) can be followed below.

For the compound `O=C(O)/C=C/c1ccc(O)cc1` [pCA, p-coumaric acid, reference compound], the “pIC50 ±SEM Monophenolase” value at mushroom tyrosinase [1] worked out at 4.00 ± 0.01. Also, the “% inhibition 500 μM ±SD Diphenolase” value with mushroom tyrosinase [2] was “(16.4 ± 13.0%)”.
For `COc1cc(/C=C/C(=O)N2CCN(c3ccccc3)CC2)ccc1O` [Compound 4b, (E)-3-(4-Hydroxy-3-methoxyphenyl)-1-(4-phenylpiperazin-1-yl)prop-2-en-1-one], the “pIC50 ±SEM Monophenolase” value against mushroom tyrosinase [1] was determined as 4.50 ± 0.04. Also, the “% inhibition 500 μM ±SD Diphenolase” value in the series with mushroom tyrosinase [2] was “(51.5 ± 3.2%)”.
`COc1ccc(/C=C/C(=O)N2CCN(Cc3ccccc3)CC2)cc1` [Compound 3c, (E)-1-(4-Benzylpiperazin-1-yl)-3-(4-methoxyphenyl)prop-2-en-1-one]: the “pIC50 ±SEM Monophenolase” value against mushroom tyrosinase [1] is on record as 3.86 ± 0.04. In the series with mushroom tyrosinase [2], the “% inhibition 500 μM ±SD Diphenolase” value is “(43.5 ± 2.3%)”.
For `COc1cc(/C=C/C(=O)N2CCN(Cc3ccccc3)CC2)ccc1O` [Compound 3b, (2E)-1-(4-Benzylpiperazin-1-yl)-3-(4-hydroxy-3-methoxyphenyl)prop-2-en-1-one], in that order: 4.16 ± 0.02 and “(42.3 ± 3.4%)”.
The corresponding values for `O=C(c1ccc(O)c(O)c1)N1CCN(Cc2ccccc2)CC1` [Compound 1a, (4-Benzylpiperazin-1-yl)-(3,4-dihydroxyphenyl)methanone] are 4.42 ± 0.04 and “(37.0 ± 2.7%)”.
On to `O=C(/C=C/c1ccc(O)c(O)c1)N1CCC(Cc2ccccc2)CC1` [Compound 6a, (E)-1-(4-Benzyl-1-piperidyl)-3-(3,4-dihydroxyphenyl)prop-2-en-1-one], for which, on mushroom tyrosinase [1], the “pIC50 ±SEM Monophenolase” value worked out at 4.56 ± 0.01. Also, in the series on mushroom tyrosinase [2], the “% inhibition ±SD Diphenolase” value is “(18.5 ± 1.1%)”.
`O=C(c1ccc(O)cc1)N1CCC(Cc2ccccc2)CC1` [Compound 5d, (4-Benzyl-1-piperidyl)-(4-hydroxyphenyl)methanone]: the “pIC50 ±SEM Monophenolase” value on mushroom tyrosinase [1] was determined as 4.59 ± 0.01. Also, the “% inhibition ±SD Diphenolase” value in the series with mushroom tyrosinase [2] is given as “(14.7 ± 1.6%)”.
Turning to `COc1cc(C(=O)N2CCC(Cc3ccccc3)CC2)ccc1O` [Compound 5b, (4-Benzyl-1-piperidyl)-(4-hydroxy-3-methoxy-phenyl)methanone], the “pIC50 ±SEM Monophenolase” value against mushroom tyrosinase [1] is listed as 4.99 ± 0.01. Besides, the “% inhibition ±SD Diphenolase” value with mushroom tyrosinase [2] is “(13.2 ± 0.8%)”. Moreover, the “radical scavenging activity (DPPH)” value in series [3] was 10%.
For `COc1cc(C(=O)N2CCN(Cc3ccccc3)CC2)ccc1O` [Compound 1b, (4-Benzylpiperazin-1-yl)(4-hydroxy-3-methoxyphenyl)methanone], at mushroom tyrosinase [1], the “pIC50 ±SEM Monophenolase” value was determined as 4.49 ± 0.02. Moreover, in the series on mushroom tyrosinase [2], the “% inhibition 500 μM ±SD Diphenolase” value was “(41.6 ± 1.2%)”.
Turning to `O=C(/C=C/c1ccc(O)c(O)c1)N1CCN(Cc2ccccc2)CC1` [Compound 3a, (E)-1-(4-Benzylpiperazin-1-yl)-3-(3,4-dihydroxyphenyl)prop-2-en-1-one], the IC50 at mushroom tyrosinase [1] (read-out: IC50 tyrosinase inhibition, monophenolase) is less than 100 µM; at mushroom tyrosinase [2] (read-out: IC50 tyrosinase inhibition, diphenolase) it was less than 100 µM. Also, on mushroom tyrosinase [2] (mushroom tyrosinase, pH 6.5), the “pIC50 ±SEM Diphenolase” value was determined as 4.18 ± 0.03. Also, in series [3], the “radical scavenging activity (DPPH)” value is 29%.
`COc1cc(C(=O)N2CCN(c3ccccc3)CC2)ccc1O` [Compound 2b, (4-Hydroxy-3-methoxyphenyl)-(4-phenylpiperazin-1-yl)methanone]: the “pIC50 ±SEM Monophenolase” value at mushroom tyrosinase [1] was 3.85 ± 0.03. In addition, the “% inhibition 500 μM ±SD Diphenolase” value with mushroom tyrosinase [2] is reported as “(24.3 ± 4.1%)”.
Consider `COc1ccc(C(=O)N2CCC(Cc3ccccc3)CC2)cc1` [Compound 5c, 4-Benzyl-1-(4-methoxybenzoyl)piperidine], for which the “pIC50 ±SEM Monophenolase” value on mushroom tyrosinase [1] came out at 4.67 ± 0.01. In addition, the “% inhibition 500 μM ±SD Diphenolase” value in the series with mushroom tyrosinase [2] was “(30.5 ± 1.6%)”.
With `O=C(c1ccc(O)c(O)c1)N1CCC(Cc2ccccc2)CC1` [Compound 5a, (4-Benzyl-1-piperidyl)-(3,4-dihydroxyphenyl)methanone], at mushroom tyrosinase [1], the “pIC50 ±SEM Monophenolase” value was determined as 4.74 ± 0.04. Also, the “% inhibition ±SD Diphenolase” value with mushroom tyrosinase [2] is on record as “(30.9 ± 3.9%)”. The “radical scavenging activity (DPPH)” value in series [3] was determined as 42%.
As to `COc1ccc(C(=O)N2CCN(Cc3ccccc3)CC2)cc1` [Compound 1c, (4-Benzylpiperazin-1-yl)-(4-methoxyphenyl)methanone], at mushroom tyrosinase [1], the “pIC50 ±SEM Monophenolase” value amounted to 3.94 ± 0.06. In addition, in the series with mushroom tyrosinase [2], the “% inhibition 500 μM ±SD Diphenolase” value is “(44.2 ± 3.0%)”.
Regarding `O=C(c1ccc(O)cc1)N1CCN(Cc2ccccc2)CC1` [Compound 1d, (4-Benzylpiperazin-1-yl)-(4-hydroxyphenyl)methanone], the “pIC50 ±SEM Monophenolase” value against mushroom tyrosinase [1] stood at 4.11 ± 0.05. In addition, in the series on mushroom tyrosinase [2], the “% inhibition 500 μM ±SD Diphenolase” value was “(35.2 ± 3.3%)”.
With `O=C(/C=C/c1ccc(O)cc1)N1CCN(Cc2ccccc2)CC1` [Compound 3d, (E)-1-(4-Benzylpiperazin-1-yl)-3-(4-hydroxyphenyl)prop-2-en-1-one], the “pIC50 ±SEM Monophenolase” value on mushroom tyrosinase [1] is given as 4.54 ± 0.03. In the series on mushroom tyrosinase [2], the “% inhibition 500 μM ±SD Diphenolase” value was “(43.0 ± 2.9%)”.
`O=C(c1ccc(O)c(O)c1)N1CCN(c2ccccc2)CC1` [Compound 2a, (3,4-Dihydroxyphenyl)-(4-phenylpiperazin-1-yl)methanone]: on mushroom tyrosinase [1], the “pIC50 ±SEM Monophenolase” value is 4.42 ± 0.04. Further, the “% inhibition 500 μM ±SD Diphenolase” value in the series with mushroom tyrosinase [2] is reported as “(27.7 ± 3.0%)”.
Take `COc1ccc(C(=O)N2CCN(c3ccccc3)CC2)cc1` [Compound 2c, (4-Methoxyphenyl)-(4-phenylpiperazin-1-yl)methanone]: on mushroom tyrosinase [1], the “pIC50 ±SEM Monophenolase” value is 3.54 ± 0.05. The “% inhibition 500 μM ±SD Diphenolase” value with mushroom tyrosinase [2] is listed as “(31.1 ± 5.3%)”.
In the case of `O=C(/C=C/c1ccc(O)cc1)N1CCC(Cc2ccccc2)CC1` [Compound 6d, (E)-1-(4-Benzyl-1-piperidyl)-3-(4-hydroxyphenyl)prop-2-en-1-one], in the series with mushroom tyrosinase [1] (at 200 μM (asterisk)), the “% inhibition ±SD Monophenolase” value is “(48.3 ± 1.1%)”. The “% inhibition ±SD Diphenolase” value with mushroom tyrosinase [2] is “(20.3 ± 1.3%)”.
On to `O=C(c1ccc(Cl)cc1)N1CCN(Cc2ccccc2)CC1` [Compound 1e, 1-Benzyl-4-(4-chlorobenzoyl)piperazine], for which the “pIC50 ±SEM Monophenolase” value on mushroom tyrosinase [1] worked out at 4.37 ± 0.04. The “% inhibition 500 μM ±SD Diphenolase” value with mushroom tyrosinase [2] is “(45.2 ± 7.6%)”.
As for `COc1cc(/C=C/C(=O)N2CCC(Cc3ccccc3)CC2)ccc1O` [Compound 6b, (E)-1-(4-Benzyl-1-piperidyl)-3-(4-hydroxy-3-methoxy-phenyl)prop-2-en-1-one], the “pIC50 ±SEM Monophenolase” value against mushroom tyrosinase [1] is recorded as 4.53 ± 0.01. The “% inhibition ±SD Diphenolase” value with mushroom tyrosinase [2] is given as “(12.0 ± 1.5%)”. Besides, the “radical scavenging activity (DPPH)” value in series [3] is reported as 28%.
Regarding “(E)-1-(1-Benzylpiperidin-4-yl)-3-(4-methoxyphenyl)prop-2-en-1-one [Compound 6c]”, the “pIC50 ±SEM Monophenolase” value on mushroom tyrosinase [1] turned out to be 4.85 ± 0.07. For the same compound, in the series with mushroom tyrosinase [2], the “% inhibition 500 μM ±SD Diphenolase” value is recorded as “(22.1 ± 3.1%)”.
On to `O=C(/C=C/c1ccc(O)c(O)c1)N1CCN(c2ccccc2)CC1` [Compound 4a, (E)-3-(3,4-Dihydroxyphenyl)-1-(4-phenylpiperazin-1-yl)prop-2-en-1-one], for which the “radical scavenging activity (DPPH)” value in series [3] came out at 65.0%. Also, the CC50 at 48 h in series [4] came to 57.2 ± 2 µM.

A word on the IC50: it is the concentration that gives 50% inhibition. One may read the CC50 as the concentration that lowers cell viability or growth by half. A higher CC50 goes with lower toxicity to the cells.
